NPY Y2 blocker: antagonists of human neuropeptide Y receptor Y2 | AID 793 | inhibition, % at 2.7 µM | NPY-Y2 expressing cells, antagonist mode | P49146 | hit rate 0.99% among 140,000; in the data active = inhibition above about 17%;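 also: 0% = vehicle with agonist challenge and 100% = reference antagonist with challenge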
PGE2 EP2 inh: EP2 receptor (human) inhibition. C6 glioma cells expressing human EP2, cAMP TR-FRET; cells stimulated with saturating PGE2. inhibition, % at 25 µM. hit rate 0.52% among 260,000;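 active = percent inhibition above 40 after rounding to a whole number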;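 also: rat C6 glioma host cells with rolipram phosphodiesterase inhibitor present; the protocol text gives 20 µM as final concentration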
EP2 mod: modulates human prostaglandin E2 receptor EP2 signaling | EP2-expressing cells, cAMP HTRF FRET, PGE2 co-stimulation | induction, % at 25 µM | hit rate 0.83% among 260,000 | AID 940;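 active = compounds whose cAMP rise, as percent of the full-agonist control response, exceeds 60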;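 also: rat C6 glioma line stably carrying human EP2 under a CMV promoter; the protocol text gives 20 µM as final concentration; 100% = response of wells given 1 µM PGE2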
NPY-Y2 PAM-ag: human NPY-Y2 potentiation or agonism, primary screen | P49146 | cells expressing NPY-Y2, potentiator/agonist read-out | activation, % at 3.6 µM | hit rate 0.45% among 220,000; in the data active = activation above about 27%;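 also: cells stimulated with NPY near EC25 plus isoproterenol at EC100; 0% = vehicle plus submaximal agonist and 100% = vehicle plus saturating agonist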
NPY-Y1 antag: blocks the human neuropeptide Y Y1 receptor; P25929; AID 1040; HEK293-CNG Y1 cells, membrane potential fluorescence; NPY at EC95, then isoproterenol; hit rate 1% among 200,000; inhibition, % at 3.6 µM;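 active = inhibition above the campaign mean inhibition of all tested compounds plus 3 SD, cut at about 20% in these data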;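 also: 0% = DMSO wells given NPY plus isoproterenol and 100% = isoproterenol alone without NPY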
Target sequence (P25929 whole entry, looked up): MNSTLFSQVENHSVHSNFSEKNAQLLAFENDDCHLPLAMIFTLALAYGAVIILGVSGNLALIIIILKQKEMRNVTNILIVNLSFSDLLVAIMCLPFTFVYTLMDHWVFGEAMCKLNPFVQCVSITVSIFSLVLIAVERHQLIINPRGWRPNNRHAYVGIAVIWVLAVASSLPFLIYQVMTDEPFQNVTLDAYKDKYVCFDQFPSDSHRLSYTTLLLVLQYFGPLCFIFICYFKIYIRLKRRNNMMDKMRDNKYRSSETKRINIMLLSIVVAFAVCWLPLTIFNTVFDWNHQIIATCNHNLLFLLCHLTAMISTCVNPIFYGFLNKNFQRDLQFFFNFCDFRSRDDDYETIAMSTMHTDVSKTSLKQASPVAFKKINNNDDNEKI
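Material: HEK293 cells with Y1 receptor plus CNG channel; times: compound incubation 1 h at room temperature, readout 45 min post-stimulation; signal: fluorescence, membrane potential probe; read-out basis: fluorescence ratio normalized to % inhibition between controls; benchmarks: full-block control isoproterenol-only wells, zero-block control NPY plus isoproterenol wells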
NPY-Y1 PAM-ag: potentiates or activates human NPY-Y1 receptor. P25929. NPY-Y1 expressing cells, potentiator/agonist activation. activation, % at 3.6 µM. hit rate 0.37% among 220,000. AID 1304; in the data active = activation above about 33%, passing the limit was not always enough;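 also: cells stimulated with NPY at EC10 then isoproterenol at EC100; 0% = low agonist plus stimulus and 100% = saturating agonist plus stimulus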
* hit, by the source's call; / = not tested or not shown; ! = repeats disagree. Hits are enriched below; roughly 2.8% of the tested compounds scored in any of these assays.

SMILES | NPY Y2 blocker | PGE2 EP2 inh | EP2 mod | NPY-Y2 PAM-ag | NPY-Y1 antag | NPY-Y1 PAM-ag
CCNC(=S)NNC(=O)c1cc(-c2cccnc2)nc2ccccc12 | / | 44* | 22 | -15 | -2 | -12
COc1ccc(N2CCN(C(=O)c3cc4c(s3)-c3ccccc3S(=O)(=O)C4)CC2)cc1 | / | 2 | -52 | 67* | / | 81*
COC(=O)N(NC(=O)C(O)(c1ccccc1)c1ccccc1)c1ccccc1 | 22* | 4 | 13 | -11 | 33* | -37
COc1ccc(OC)c2c1C(=O)C(Cl)=C(Cl)C2=O | / | 112* | -33 | -22 | / | 13
CC(C)c1[nH]nc2c1C(c1cccc(OC(=O)N3CCOCC3)c1)C(C#N)=C(N)O2 (stereo not drawn) | 20* | 12 | 4 | 0 | 131* | -31
CC1(C(=O)Nc2ccc(Oc3ccc4c(c3)OCO4)cc2)CCCO1 (stereo not drawn) | / | 10 | -70 | / | / | /
CNc1nc(-c2ccc(OC)cc2)c(-c2ccc(OC)cc2)s1 | / | 2 | -4 | 10 | 3 | 16
Cc1ccc(-c2cc(-c3ccccc3)c3c(N)c(S(C)(=O)=O)sc3n2)cc1 | -1 | 6 | 21 | 3 | -1 | 14
c1ccc(Cn2c(-c3ccco3)nc3nc4ccccc4nc32)cc1 | 6 | 17 | 62* | 13 | -2 | 7
COc1ccc(CN(Cc2cc3cc(C)c(C)cc3[nH]c2=O)Cc2nnnn2Cc2ccco2)cc1 | / | 20 | -14 | / | / | /
Nc1ccc(-c2cc(-c3cccc(N)c3)nc(-c3ccccc3)n2)cc1 | -6 | 12 | -26 | 45* | -13 | 54*
CS(=O)(=O)N1CCN(c2ccc(NC(=O)c3ccc(Cl)cc3Cl)cc2)CC1 | / | 18 | -9 | / | / | /
CCn1c(=O)oc2cc(S(=O)(=O)N(Cc3ccccn3)C3CC3)c(Cl)cc21 | / | 11 | -43 | / | / | /
Cc1cccc(C)c1N(CC(=O)N1CCN(C)CC1)S(C)(=O)=O | 4 | 14 | 64* | -5 | -4 | -11
Cn1c(O)c(C=NCc2ccccc2)c(=O)n(C)c1=O | / | 10 | 5 | / | / | /
CCNC(=O)c1ccccc1-c1nc(-c2ccccc2OC)no1 | / | 6 | -16 | 1 | / | 8
COc1cc2c(cc1OC)-c1cc(NC3CCCCCC3)nc(=O)n1CC2 | 43* | 17 | 18 | -3 | 49* | -20
COc1ccc(-c2cc(-c3nnc(-c4ccncc4)o3)c3ccccc3n2)cc1 | 1 | 14 | 19 | -2 | 4 | -16
COc1ccc2c(c1)c(CC(=O)O)c(C)n2Cc1ccc(F)cc1 | / | 8 | 17 | / | / | /
COc1ccc(CN2CCc3c(nc(N4CCC(C)CC4)[nH]c3=O)C2)cc1 | / | 2 | -9 | / | / | /
CN1[C@@H](C(=O)Nc2ccc3c(c2)OCO3)C[C@@H](c2ccc(F)cc2)NS1(=O)=O | / | / | -25 | / | / | /
COc1ccc(CNC(=O)C2=C(C)C(=O)OC23CCC(C)CC3)cc1 (stereo not drawn) | -3 | 10 | 1 | -12 | 0 | -3
COc1cccc(C2NC(=O)NC(C)=C2C(=O)Nc2ccc(C)cc2)c1 (stereo not drawn) | 2 | 5 | -1 | -2 | 3 | 18
CCn1c(=S)[nH]c2scc(-c3cccs3)c2c1=O | / | 70* | -17 | -10 | 3 | -7
CCOC(=O)c1ccc(N2C(=O)C=CC2=O)cc1 | 2 | 111* | -39 | -3 | 2 | 5
SMILES | NPY Y2 blocker | PGE2 EP2 inh | EP2 mod | NPY-Y2 PAM-ag | NPY-Y1 antag | NPY-Y1 PAM-ag
Cc1cc(Oc2ccc(C)c(Cl)c2)nc(SCC(=O)c2ccccc2)n1 | 35* | 7 | 41 | -23 | 34* | -74
CCOc1ccccc1N(C(=O)c1snc(C(N)=O)c1N)C(C(=O)NC1CCCC1)c1ccco1 (stereo not drawn) | 20* | / | 38 | -2 | 26* | -4
CC(C)(C)c1cc(NCc2ccccn2)n2ncc(-c3ccccc3)c2n1 | / | 5 | 62* | -2 | / | 6
O=C1CC(=C(c2ccccc2)c2ccccc2)C(=O)N1CCCN1CCN(c2cccc(Cl)c2)CC1 | 1 | 8 | 10 | 62* | -1 | 75*
CN(C)CCNC(=O)c1ccc2c(c1)N(Cc1ccc(F)cc1)CCS2 | 5 | 8 | 10 | 65* | -8 | 75*
COc1ccc(OC)c(CN2CCN(Cc3cc(OC)ccc3OC)CC2)c1 | / | 7 | -14 | / | / | /
Cc1cc(Nc2ccccc2)nc(NCc2ccccc2)n1 | 17 | 6 | 19 | -17 | 5 | -24
COc1cc(NC(=O)Cn2nnc(-c3ccccc3F)n2)c(OC)cc1Cl | / | 17 | -10 | / | / | /
CCOC(=O)C1=C(C)NC(=O)N[C@@H]1c1coc2cc(C)cc(C)c2c1=O | / | 53* | 8 | / | / | /
C=CC(C1=CC(=O)C=CC1=O)c1ccccc1 (stereo not drawn) | / | 8 | -1 | / | / | /
CCOC(=O)C1CCCN(C(=O)c2c(Cl)cccc2Cl)C1 (stereo not drawn) | / | 8 | -1 | / | / | /
CN1C(=O)/C(=C\C(=O)c2cccs2)c2ccccc21 | / | 60* | -30 | -13 | -6 | 2
CC1CC(C)CN(C(=O)/C(=C\c2ccccc2)c2ccccc2)C1 (stereo not drawn) | 4 | 2 | 63* | -4 | 19 | -14
CCOC(=O)c1c(NC(=O)CSc2ncccn2)sc2c1CCN(Cc1ccccc1)C2 | 17* | 6 | 18 | -32 | 33* | -79
CCOC(=O)c1cc2c(ccn2-c2ccc(F)cc2)n1CC(=O)N1CCN(C(=O)c2ccco2)CC1 | 4 | 18 | 39 | -3 | -3 | 4
O=C(Nc1ccccc1)c1nnsc1S(=O)c1ccc(Cl)cc1 (stereo not drawn) | 7 | 142* | -26 | -22 | 5 | -39
CCCCC(O)(CCCC)C(=O)NNc1ccccc1 | 8 | 4 | -7 | -2 | 14 | -4
CCCCC(c1nnnn1C1CCCC1)N1CCN(C2CCCC2)CC1 (stereo not drawn) | 46* | 15 | -2 | -27 | 31* | -20
CCN(Cc1ccccc1)C(c1ccncc1)c1nnnn1C(C)(C)C (stereo not drawn) | 5 | 3 | 41 | 15 | 5 | 3
COCCn1c(SCCOc2ccccc2)nc2ccccc2c1=O | / | 7 | 64* | -14 | 16 | -20
Cc1ccc(Cl)cc1N1CCN(CC(=O)Nc2ccc(CN3CCCCC3)cc2)CC1 | 14 | 7 | -53 | -28 | 36* | -87
Cc1ccc(C(=O)N/C(=C\c2ccc(-c3ccc(Cl)cc3)o2)C(=O)NCCCN(C)C)cc1 | / | 1 | -29 | -2 | 21* | -14
Cc1cc(C(F)(F)F)nn1CC(=O)NNC(=S)Nc1ccc(Cl)cc1 | 6 | 196* | 2 | 18 | 0 | 5
CC[N+](C)(CC)CC(C)(C)COC(=O)c1cc2cc(C)ccc2o1 | / | 11 | -35 | / | / | /
O=C(c1cnccn1)N(Cc1ccco1)C1(C(=O)NC2CCCC2)CCCCC1 | 33* | 7 | 17 | -3 | 42* | 4
SMILES | NPY Y2 blocker | PGE2 EP2 inh | EP2 mod | NPY-Y2 PAM-ag | NPY-Y1 antag | NPY-Y1 PAM-ag
CC1(C)Cc2ccccc2C(C(=O)Nc2ccccc2Cl)N1 (stereo not drawn) | / | 10 | 63* | / | / | /
O=[N+]([O-])c1ccc(N/N=C/c2c[nH]c3ccccc23)cc1 | -8 | 25 | -15 | 48* | -20 | 55*
CC(C)CN1CCN(Cc2cccn2-c2ccccn2)CC1CCO (stereo not drawn) | / | 5 | 18 | -16 | 10 | 4
CCOc1ccc2[nH]c(=O)c(CN(CCO)C(=O)c3ccc(C)cc3)cc2c1 | / | 10 | -64 | / | / | /
COC(=O)/C(=C/c1c[nH]c2ccccc12)[N+](=O)[O-] | 4 | 141* | -48 | -8 | -1 | 17
Cc1nnc(Sc2cc(NCCO)c([N+](=O)[O-])c3nonc23)s1 | / | 50* | -69 | 1 | 6 | 5
CCc1cc2cccc(C)c2nc1SCC(=O)Nc1ccc(S(=O)(=O)N(C)C)cc1 | / | 3 | 34 | / | / | /
